Laboratory results published in ChEMBL document CHEMBL1125400, “Synthesis and antibacterial activity of some novel 6-methyl- and 6-propenyl-substituted carbapenems” (J Med Chem, 1992).
Converted amounts (≈) assume the structure as drawn. “And” between values parts separate entries of the source, which are not always exact repeats. Identical values can stand only once.

What was measured:
Streptococcus pneumoniae = assay: In vitro antibacterial activity against Streptococcus pneumoniae (A9585); format: functional
Procedure, shortened: (§1)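 Streptococcal MIC by broth microdilution in Todd-Hewitt Broth with a final inoculum of 5.0 × 10^5 CFU/mL. Trays incubated 18 h at 35 °C. Endpoint is the lowest concentration preventing growth, in µg/mL.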

Enterobacter cloacae = assay: In vitro antibacterial activity against Enterobacter cloacae (A9659); format: functional
Procedure, shortened: (§2)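 Broth microdilution MIC in Nutrient Broth with a final inoculum of 5.0 × 10^5 CFU/mL. Trays incubated 18 h at 35 °C. MIC taken as the lowest antibiotic concentration inhibiting bacterial growth, in µg/mL.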

Escherichia coli [1] = assay: In vitro evaluation for the antibacterial activity […] in e) Escherichia coli (A15119); format: functional
Streptococcus pyogenes = assay: In vitro antibacterial activity against Streptococcus pyogenes (A9604); format: functional; procedure, shortened: as §1
Proteus vulgaris = assay: In vitro antibacterial activity against Proteus vulgaris (A21559); format: functional; procedure, shortened: as §2
Pseudomonas aeruginosa [2] = assay: In vitro antibacterial activity against Pseudomonas aeruginosa (A9843); format: functional; procedure, shortened: as §2
Klebsiella pneumoniae [3] = assay: In vitro antibacterial activity against Klebsiella pneumoniae (A9664); format: functional; procedure, shortened: as §2
Staphylococcus aureus = assay: In vitro antibacterial activity against Staphylococcus aureus (A9537); format: functional; procedure, shortened: as §2
[4] = Half-life by UV spectrophotometry; format: ADME; conditions: for half-life: read-out: Stability (converted)
Procedure, shortened: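 Chemical stability in solution: about 10^-4 M compound in 0.07 M phosphate buffer, pH 7.4, held at 37 °C. Decay followed by UV spectrophotometry; half-life reported in hours.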

Enterococcus faecalis = assay: In vitro antibacterial activity against Streptococcus faecalis (A20688); format: functional; procedure, shortened: as §1
Providencia rettgeri [5] = assay: In vitro antibacterial activity against Providencia rettgeri (A22424); format: functional; procedure, shortened: as §2
Mus musculus = assay: Protective dose when administered orally for 50 percent of the mice tested. Mice were treated twice, at 0 and 2 hour after infection with Escherichia coli; format: functional; conditions: po, read-out: PD50
Procedure, shortened: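 Mice infected with E. coli and given test agent orally twice, at 0 and 2 h after infection. PD50 is the dose protecting 50% of animals, expressed as mg/kg per dose.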

Escherichia coli [6] = assay: In vitro antibacterial activity against Escherichia coli (A15119); format: functional; procedure, shortened: as §2
Providencia rettgeri [7] = assay: IIn vitro antibacterial activity against Providencia rettgeri (A22424); format: functional; procedure, shortened: as §2
Klebsiella pneumoniae [8] = assay: In vitro evaluation for the antibacterial activity […] in Klebsiella pneumoniae (A9664); format: functional
Pseudomonas aeruginosa [9] = assay: In vitro evaluation for the antibacterial activity […] in Pseudomonas aeruginosa (A9843); format: functional
[10] = Streptococcus pyogenes, read-out: MIC
[11] = Pseudomonas aeruginosa, read-out: MIC
[12] = Providencia rettgeri, read-out: MIC

| MIC (Providencia rettgeri [5]; [12]) [µg/mL] | MIC (Escherichia coli [6]) [µg/mL] | MIC (Pseudomonas aeruginosa [9]) [µg/mL] | MIC (Streptococcus pyogenes) | MIC (Pseudomonas aeruginosa [2]) [µg/mL] | Stability [4] [h] | MIC (Providencia rettgeri [5]) [µg/mL] | SMILES | MIC (Streptococcus pneumoniae) [µg/mL] | MIC (Enterobacter cloacae) [µg/mL] | MIC (Escherichia coli [1]) [µg/mL] | MIC (Streptococcus pyogenes; [10]) [µg/mL] | MIC (Proteus vulgaris) [µg/mL] | MIC (Pseudomonas aeruginosa [2]; [11]) [µg/mL] | MIC (Klebsiella pneumoniae [3]) [µg/mL] | MIC (Staphylococcus aureus) [µg/mL] | half-life [4] [min] | MIC (Enterococcus faecalis) [µg/mL] | ED50 (Mus musculus) [mg/kg] | MIC (Providencia rettgeri [7]) [µg/mL] | MIC (Klebsiella pneumoniae [8]) [µg/mL] |
| --- | --- | --- | --- | --- | --- | --- | --- | --- | --- | --- | --- | --- | --- | --- | --- | --- | --- | --- | --- | --- |
| 64 (≈ 152 µM) | 32 (≈ 75.9 µM) | – | – | – | – | – | C[C@H]1C(SCc2ccccn2)=C(C(=O)O)N2C(=O)[C@H](/C=C/CNc3ccccc3)[C@@H]12 | – | 64 (≈ 152 µM) | – | – | 64 (≈ 152 µM) | 64 (≈ 152 µM) | 64 (≈ 152 µM) | 0.25 (≈ 0.593 µM) | 2100 | > 64 | – | – | – |
| – | – | – | – | – | – | – | C[C@H]1C(SCc2cccnc2)=C(C(=O)O)N2C(=O)[C@H](CO)[C@@H]12 | 0.002 (≈ 0.00624 µM) | 0.06 (≈ 0.187 µM) | 0.016 (≈ 0.0499 µM) | 0.004 (≈ 0.0125 µM) | 0.13 (≈ 0.406 µM) | 125 (≈ 390 µM) | – | 0.008 (≈ 0.025 µM) | 2700 | 4 (≈ 12.5 µM) | 7 | 0.5 (≈ 1.56 µM) | 0.06 (≈ 0.187 µM) |
| 32 (≈ 86.2 µM) | 8 (≈ 21.5 µM) | 125 (≈ 337 µM) | – | – | – | – | C[C@H]1C(SCc2ccccn2)=C(C(=O)O)N2C(=O)[C@H](/C=C/CN=[N+]=[N-])[C@@H]12 | 0.03 (≈ 0.0808 µM) | 32 (≈ 86.2 µM) | – | 0.03 (≈ 0.0808 µM) | 8 (≈ 21.5 µM) | – | 16 (≈ 43.1 µM) | 0.06 (≈ 0.162 µM) | 1260 | 32 (≈ 86.2 µM) | – | – | – |
| 2 (≈ 5.77 µM) | – | – | 0.25 µg/mL and 0.56 µg/mL | 125 (≈ 361 µM) | 72 | 2 (≈ 5.77 µM) | C=CC(O)[C@H]1C(=O)N2C(C(=O)O)=C(SCc3ccccn3)[C@H](C)[C@H]12 (stereo partly specified) | – | – | – | – | – | 125 (≈ 361 µM) | – | – | 4320 | – | – | – | – |
| 16 (≈ 46.2 µM) | 8 (≈ 23.1 µM) | – | – | – | – | – | C[C@H]1C(SCc2ccccn2)=C(C(=O)O)N2C(=O)[C@H](/C=C/CO)[C@@H]12 | 0.13 (≈ 0.375 µM) | 32 (≈ 92.4 µM) | – | 0.06 (≈ 0.173 µM) | 8 (≈ 23.1 µM) | 125 (≈ 361 µM) | 16 (≈ 46.2 µM) | 1 (≈ 2.89 µM) | 1260 | 125 (≈ 361 µM) | – | – | – |

| SMILES | MIC (Providencia rettgeri [5]; [12]) [µg/mL] | MIC (Escherichia coli [6]) [µg/mL] | MIC (Pseudomonas aeruginosa [9]) [µg/mL] | MIC (Streptococcus pyogenes) | MIC (Pseudomonas aeruginosa [2]) [µg/mL] | Stability [4] [h] | MIC (Providencia rettgeri [5]) [µg/mL] | MIC (Streptococcus pneumoniae) [µg/mL] | MIC (Enterobacter cloacae) [µg/mL] | MIC (Escherichia coli [1]) [µg/mL] | MIC (Streptococcus pyogenes; [10]) [µg/mL] | MIC (Proteus vulgaris) [µg/mL] | MIC (Pseudomonas aeruginosa [2]; [11]) [µg/mL] | MIC (Klebsiella pneumoniae [3]) [µg/mL] | MIC (Staphylococcus aureus) [µg/mL] | half-life [4] [min] | MIC (Enterococcus faecalis) [µg/mL] | ED50 (Mus musculus) [mg/kg] | MIC (Providencia rettgeri [7]) [µg/mL] | MIC (Klebsiella pneumoniae [8]) [µg/mL] |
| --- | --- | --- | --- | --- | --- | --- | --- | --- | --- | --- | --- | --- | --- | --- | --- | --- | --- | --- | --- | --- |
| C[C@@H](N)[C@H]1C(=O)N2C(C(=O)O)=C(SCc3cccnc3)[C@H](C)[C@H]12 | 2 (≈ 6 µM) | – | – | – | – | – | – | 4 (≈ 12 µM) | 0.06 (≈ 0.18 µM) | 0.03 (≈ 0.09 µM) | 4 (≈ 12 µM) | 0.016 (≈ 0.048 µM) | 1 (≈ 3 µM) | 0.13 (≈ 0.39 µM) | 2 (≈ 6 µM) | 180 | 63 (≈ 189 µM) | 8 | – | – |
| C[C@H]1C(SCc2cccnc2)=C(C(=O)O)N2C(=O)[C@H](CN)[C@@H]12 | 0.25 (≈ 0.783 µM) | – | – | – | – | – | – | 0.5 (≈ 1.57 µM) | 0.016 (≈ 0.0501 µM) | 0.008 (≈ 0.025 µM) | 0.5 (≈ 1.57 µM) | 0.016 (≈ 0.0501 µM) | 1 (≈ 3.13 µM) | 0.03 (≈ 0.0939 µM) | 0.5 (≈ 1.57 µM) | 90 | 125 (≈ 391 µM) | > 25 | – | – |
| C[C@@H](O)[C@H]1C(=O)N2C(C(=O)O)=C(SCc3cccnc3)[C@H](C)[C@H]12 | 16 (≈ 47.8 µM) | 0.016 (≈ 0.0478 µM) | – | – | – | – | – | 0.016 (≈ 0.0478 µM) | 0.13 (≈ 0.389 µM) | – | 0.016 (≈ 0.0478 µM) | 0.03 (≈ 0.0897 µM) | 125 (≈ 374 µM) | 0.13 (≈ 0.389 µM) | 0.016 (≈ 0.0478 µM) | 3900 | 2 (≈ 5.98 µM) | 17 | – | – |
